Key:
[1] = folding enthalpy; higher = less favourable; fluorescence melt of hairpins on a sequencing array, two-state fit; conditions: sodium 0.088 M
Summary of the method: (§1)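 Cy3 signals were normalised both to pre-quench Cy3 and to control constructs. They came from library hairpins carrying annealed Cy3 and quencher oligos on a sequenced MiSeq flow cell, imaged in 50 mM Na-HEPES pH 8.0, 25 mM NaCl, in 2.5 °C steps up to 60 °C. Bootstrapped two-state fits gave melting temperature and folding enthalpy, and four replicates were combined by inverse variance. Fitted temperatures were then raised by 9.35 °C to match UV melts.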

[2] = melting temperature; fluorescence melt of hairpins on a sequencing array, two-state fit, raised by 9.35 °C to match UV melts; conditions: sodium 0.088 M
Summary of the method: as §1

Sequence | folding enthalpy [1] | Tm [2]
GTTGCCGAAAGGCTAAC ((((((....))).))) | -14 kcal/mol | 42.3 °C
GCAAAGCGAAAGCTAGGC ((..(((....)))..)) | -15.1 kcal/mol | 48.3 °C
GCTTGCGAAAGCAACAGC ((((((....)))..))) | -11.4 kcal/mol | 44.4 °C
GCGTAGGGACGC ((((....)))) | -13 kcal/mol | 52 °C
GCCACTGGAAACAATGGC ((((.((....)).)))) | -26.7 kcal/mol | 42.2 °C
GATCGTCTCAACGATC ((((((....)))))) | -41.6 kcal/mol | 57.6 °C
GCTTCGGGAAACCAAAGC ((((.((....)).)))) | -28.7 kcal/mol | 41.1 °C
GGTGGCGAAAGCCAGACC ((((((....)))..))) | -12.6 kcal/mol | 46.9 °C
GATTCAGAAATGAATC ((((((....)))))) | -25.8 kcal/mol | 46.7 °C
GCGTCGCGAAAGCTCCGC (((..((....))..))) | -21.1 kcal/mol | 46.8 °C
GCAGCGCGAAAGCAGTGC (((..((....))..))) | -18.1 kcal/mol | 52.8 °C
GGCATAGCGAAAGCTGCC (((..(((....)))))) | -31.4 kcal/mol | 59.2 °C
GAATAACGAAAGTTCTTC (((.(((....))).))) | -20.7 kcal/mol | 32.2 °C
GTATGCGAAAGCATAC ((((((....)))))) | -28.3 kcal/mol | 69.2 °C
GCGTGCATACGC ((((....)))) | -24.6 kcal/mol | 68.7 °C
GATCAATTGTTTGATC ((((((....)))))) | -35.9 kcal/mol | 46.1 °C
GGCTGCGGAAACACAGCC (((((.(....).))))) | -42 kcal/mol | 56 °C
GACAGCCGAAAGGCCGTC (((.(((....))).))) | -18.7 kcal/mol | 55 °C
GCGCCCGAAAGGGACGC ((((((....))).))) | -27.1 kcal/mol | 68.1 °C
GGAGTTGGAAACAACTTC (.(((((....))))).) | -31.1 kcal/mol | 47.5 °C
GCGTGCGGACGC ((((....)))) | -15.6 kcal/mol | 54.7 °C
GACTCCGAAAGGAACGTC ((((((....)))..))) | -15.2 kcal/mol | 36 °C
GATCGGACGTCCGATC ((((((....)))))) | -47.5 kcal/mol | 62.7 °C
GCGAGGCGAAAGCGACGC (((..((....))..))) | -25.4 kcal/mol | 62.1 °C

Sequence | folding enthalpy [1] | Tm [2]
GGTTCCACGAAAGTGACC (((..(((....)))))) | -15.1 kcal/mol | 31.6 °C
GTTCGCGCGAAAGCGAAC (((..(((....)))))) | -28.1 kcal/mol | 60.5 °C
GATCAAATCGTTGATC ((((((....)))))) | -30.6 kcal/mol | 42.4 °C
GTAACGCGAAAGCGCTAC (((.(((....))).))) | -19.6 kcal/mol | 51.9 °C
GGAAAAGGAAACTTTCCC ((.((((....)))).)) | -13.1 kcal/mol | 27.8 °C
ACTCGGAAACGAGT (((((....))))) | -20.8 kcal/mol | 52.3 °C
GATCCACAAGTGGATC ((((((....)))))) | -38.6 kcal/mol | 57.9 °C
GTGGTGGGAAACCGCCAC ((((.((....)).)))) | -40.2 kcal/mol | 61.9 °C
GCTTTACGAAAGTATAGC (((.(((....))).))) | -34.1 kcal/mol | 47 °C
GTGTTAGGAAACTAATAC ((.((((....)))).)) | -23.9 kcal/mol | 37.2 °C
GATCGAGGGTTCGATC ((((((....)))))) | -36.9 kcal/mol | 50.9 °C
CGGACCCGGAAACGGCCG (((..(((....)))))) | -18.8 kcal/mol | 38.9 °C
GGAAGCGAAAGCTACTCC ((((((....)))..))) | -13.3 kcal/mol | 30.8 °C
GTTGTCGAAAGACCAAAC ((((((....)))..))) | -10.6 kcal/mol | 26 °C
GCTACCGAAAGGTCAAGC ((((((....)))..))) | -14.9 kcal/mol | 39.1 °C
GACTTCGAAAGAAGTC ((((((....)))))) | -38.8 kcal/mol | 62 °C
GCGACTCGTCGC ((((....)))) | -33.6 kcal/mol | 68.3 °C
GCTACATCGAAAGATAGC (((..(((....)))))) | -16.7 kcal/mol | 33.8 °C
GGGACCGAAAGGTTTCCC ((((((....)))..))) | -18.6 kcal/mol | 42.5 °C
GCTTTGGGAAACCAAAAC (.(((((....))))).) | -19.8 kcal/mol | 31.3 °C
GCAGTCGAAAGACGATGC ((((((....)))..))) | -18 kcal/mol | 46.5 °C
GGCACCGAAAGGTAGCC ((((((....))).))) | -36.9 kcal/mol | 61.4 °C
GCTGAGCGAAAGCACGGC ((.(.((....)).).)) | -21.5 kcal/mol | 56.8 °C
GCGCGGACGAAAGTCCGC (((..(((....)))))) | -5.59 kcal/mol | 63.7 °C

Sequence | folding enthalpy [1] | Tm [2]
GATAAAACGAAAGTTATC (((..(((....)))))) | -9.65 kcal/mol | 22.7 °C
GCCTGGCGAAAGCGCGGC (((..((....))..))) | -19 kcal/mol | 57.1 °C
GGTGTCGAAAGACAAACC ((((((....)))..))) | -16.6 kcal/mol | 44.4 °C
GGCGCTGGAAACAACGCC ((((.((....)).)))) | -41 kcal/mol | 55.2 °C
GCCAGCGAAAGCTTGGGC ((((((....)))..))) | -26.7 kcal/mol | 52.5 °C
GATCCCTGGGGGGATC ((((((....)))))) | -37.2 kcal/mol | 63.9 °C
GTTGACGAAAGTCAGAAC ((((((....)))..))) | -10.4 kcal/mol | 36.5 °C
GGCACGGCGAAAGCCGCC (((..(((....)))))) | -8.23 kcal/mol | 44.6 °C
GGGCTGGGAAACCGGCTC (.((.((....)).)).) | -19.7 kcal/mol | 49.1 °C
ATTCGGAAACGAAT (((((....))))) | -18.4 kcal/mol | 44.8 °C
GCACAGCGAAAGCAGAGC ((.(.((....)).).)) | -13.7 kcal/mol | 47.3 °C
GCAGACGAAAGTCAGTGC ((((((....)))..))) | -19 kcal/mol | 46.4 °C
GCGGAGCGAAAGCTCTGC ((.((((....)))).)) | -35.8 kcal/mol | 68 °C
GTAACCGAAAGGTGATAC ((((((....)))..))) | -12.9 kcal/mol | 30.7 °C
GATCCGATGCGGATC ((((((...)))))) | -31 kcal/mol | 57.7 °C
GATCATCTACATGATC ((((((....)))))) | -38.5 kcal/mol | 46.2 °C
GCAGTGCGAAAGCCATGC (((..((....))..))) | -16.4 kcal/mol | 51.1 °C
GCGAACGAAAGTTGCCGC ((((((....)))..))) | -16.6 kcal/mol | 42.4 °C
GCTCGGGGAAACTCGGGC ((.((.(....).)).)) | -26 kcal/mol | 46.6 °C
GGCCGTGGAAACACAGCC (((.(((....))).))) | -36.8 kcal/mol | 50.1 °C
GTCCGGCGAAAGCCGAC (((.(((....)))))) | -9.75 kcal/mol | 49.1 °C
GCGCATGCGAAAGCACGC (((..(((....)))))) | -13.7 kcal/mol | 54.6 °C
GCCGTGGGAAACCACGAC (.(((((....))))).) | -14.8 kcal/mol | 52 °C
GCTATGCGAAAGCGGAGC (((..((....))..))) | -26.3 kcal/mol | 53.6 °C

Sequence | folding enthalpy [1] | Tm [2]
GATCTCACAGAGATC ((((((...)))))) | -39.3 kcal/mol | 56.1 °C
GTACCCGAAAGGGCTAC ((((((....))).))) | -15.3 kcal/mol | 40.2 °C
GTGACGGGAAACCGCCAC (((.(((....))).))) | -42.1 kcal/mol | 52.2 °C
GCGTCGGGACGC ((((....)))) | -20.2 kcal/mol | 66 °C
GACGGCGAAAGCCGAGTC ((((((....)))..))) | -8.09 kcal/mol | 45.8 °C
GATAAGCGAAAGCTATC (((.(((....)))))) | -14.7 kcal/mol | 42.8 °C
GCTAGACGAAAGTCAAGC (((.(((....))).))) | -30.4 kcal/mol | 52.7 °C
GATCTACGCGTAGATC ((((((....)))))) | -52.1 kcal/mol | 55.5 °C
GTCCAGGGAAACTTGGGC (.(((.(....).))).) | -29 kcal/mol | 34.7 °C
CATCCGAAAGGATG (((((....))))) | -25.8 kcal/mol | 63.1 °C
GATCCAAGTTTGGATC ((((((....)))))) | -41.1 kcal/mol | 52.1 °C
GGGCTTGGAAACAAGTCC ((.((((....)))).)) | -50.9 kcal/mol | 54.6 °C
GTTTAGCGAAAGCTAAC (((.(((....)))))) | -11.7 kcal/mol | 44.1 °C
GGGCATCGAAAGATACCC (((.(((....))).))) | -31.6 kcal/mol | 49.5 °C
GCTCTGCGAAAGCTGCGC ((.(.((....)).).)) | -18.4 kcal/mol | 44.2 °C
GATCAGACCGCTGATC ((((((....)))))) | -28.5 kcal/mol | 47.8 °C
GAATTGGAAACAATTC ((((((....)))))) | -35.6 kcal/mol | 47.3 °C
GCACGCGGAAACGCATGC (((.(((....))).))) | -40.4 kcal/mol | 52.8 °C
GGACCCGAAAGGGACTCC ((((((....)))..))) | -13 kcal/mol | 54 °C
GATCACCTGGGTGATC ((((((....)))))) | -47.5 kcal/mol | 62.6 °C
GCTCTCGAAAGAGCGAGC ((((((....)))..))) | -15.1 kcal/mol | 49.3 °C

Reference: the array DNA melting data of Ke et al. (doi:10.1101/2024.01.08.574731)
